# Data taken from ChEMBL document CHEMBL5380787, “Optimized M24B Aminopeptidase Inhibitors for CARD8 Inflammasome Activation” (J Med Chem, 2023).
# The source made the active and inactive calls. The calls are words filed in the database; no cut-off is given here.
# Key:
# MV4-11 [1] = assay: Cytotoxicity against human MV4-11 cells assessed as reduction in cell viability incubated for 24 hrs by celltiter-glo assay; format: functional, cell-based; conditions: MV4-11, 24 h
# How it was run: (§1)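 MV4;11 cells (WT or CASP1−/−), grown in RPMI 1640 with 10% FBS at 37 °C, 5% CO2, plated 2000 cells/well, dosed by pintool across 100 μM to 15.2 nM in three-fold steps for 24 h. Viability by CellTiter-Glo luminescence after 2 min shaking and 10 min at 25 °C. IC50 as mean ± SEM of three biological replicates.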
# MV4-11 [2] = assay: Cytotoxicity against human MV4-11 cells assessed as reduction in cell viability at 0.015 to 100 uM incubated for 24 hrs by celltiter-glo assay; format: functional; conditions: dose 0.015-100 µM; how it was run: as §1
# MV4-11 [3] = assay: Induction of cell death in human MV4-11 cells assessed as increase in PI uptake at 6.25 uM incubated for 6 hrs by PI staining based fluorescence analysis; format: functional
# How it was run: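 PI flux assay. 2 × 10^4 MV4;11 (WT, CARD8−/− or CASP1−/−) or OCI-AML2 cells in RPMI were given compound at 6.25 μM plus PI at 10 μM final. Fluorescence (Ex/Em 535/617 nm) was read every 5 min at 37 °C for 6 h, baseline-corrected to DMSO and normalized to the maximum response. n = 3.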
# MV4-11 [4] = assay: Induction of pyroptosis in human MV4-11 cells assessed as LDH release at 20 uM incubated for 24 hrs; format: functional, cell-based
# How it was run: (§2)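 Cells (MV4;11, OCI-AML2 or THP-1; WT or the knockout named) plated at 5 × 10^5 cells/well and exposed to 20 μM compound for 24 h. LDH in the supernatant was measured relative to a Triton X-100 lysis control. For immunoblots, cells were washed in PBS, sonicated, protein-normalized, run on SDS-PAGE and probed for GSDMD cleavage. n = 3.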
# OCI-AML2 [5] = assay: Induction of pyroptosis in CARD8 knockout human OCI-AML2 cells assessed as LDH release at 20 uM incubated for 24 hrs; format: functional, cell-based; how it was run: as §2
# THP-1 [6] = assay: Induction of pyroptosis in CARD8 knockout human THP-1 cells assessed as LDH release at 20 uM incubated for 24 hrs; format: functional, cell-based; how it was run: as §2
# MV4-11 [7] = assay: Induction of pyroptosis in CARD8 knockout human MV4-11 cells assessed as GSDMD cleavage at 20 uM incubated for 24 hrs by immunoblot analysis; format: functional, cell-based; how it was run: as §2
# OCI-AML2 [8] = assay: Induction of pyroptosis in human OCI-AML2 cells assessed as GSDMD cleavage at 20 uM incubated for 24 hrs by immunoblot analysis; format: functional, cell-based; how it was run: as §2
# OCI-AML2 [9] = assay: Induction of pyroptosis in CARD8 knockout human OCI-AML2 cells assessed as GSDMD cleavage at 20 uM incubated for 24 hrs by immunoblot analysis; format: functional, cell-based; how it was run: as §2
# THP-1 [10] = assay: Induction of pyroptosis in human THP-1 cells assessed as GSDMD cleavage at 20 uM incubated for 24 hrs by immunoblot analysis; format: functional, cell-based; how it was run: as §2
# RAW264.7 [11] = assay: Induction of pyroptosis in mouse RAW264.7 cells expressing NLRP1B allele 1 assessed as LDH release at 20 uM incubated for 24 hrs; format: functional, cell-based
# How it was run: (§3)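 RAW264.7 cells, grown in DMEM with 10% FBS, plated at 5 × 10^5 cells/well and exposed to 20 μM compound for 24 h. Supernatant LDH was measured relative to a Triton X-100 lysis control; lysates were immunoblotted for GSDMD cleavage. n = 3.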
# BMDM = assay: Induction of pyroptosis in C57BL/6J mouse BMDM cells expressing NLRP1A and NLRP1B allele 2 assessed as GSDMD clevage at 20 uM incubated for 24 hrs by immunoblot analysis; format: functional, cell-based
# How it was run: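 Bone marrow cells from femurs and tibias of 7–12-week-old C57BL/6J mice were RBC-lysed and differentiated for 6 days at 37 °C in DMEM with 10% FBS and 15–20% L-cell medium, then replated. Cells were exposed to 20 μM compound for 24 h. Read-outs were LDH release against a lysis control and GSDMD immunoblot.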
# RAW264.7 [12] = assay: Induction of pyroptosis in mouse RAW264.7 cells expressing NLRP1B allele 1 assessed as GSDMD clevage at 20 uM incubated for 24 hrs by immunoblot analysis; format: functional, cell-based; how it was run: as §3
# THP-1 [13] = assay: Induction of pyroptosis in DPP8/9 knockout human THP-1 cells assessed as LDH release at 20 uM incubated for 24 hrs; format: functional, cell-based; how it was run: as §2
# THP-1 [14] = assay: Induction of pyroptosis in DPP8/9 knockout human THP-1 cells assessed as GSDMD clevage at 20 uM incubated for 24 hrs by immunoblot analysis; format: functional, cell-based; how it was run: as §2
# HEK-293T = assay: Induction of pyroptosis in human HEK293T cells expressing CASP1 and GSDMD cotransfected with dTAG-CARD8ZUC and CARD8 FIIND S297A assessed as destabilization of DPP9-CARD8 ternary complex by measuring LDH release at 20 uM incubated for 6 hrs in presence of dTAG13; format: functional, cell-based
# THP-1 [15] = assay: Induction of pyroptosis in CARD8 knockout human THP-1 cells harboring dox-inducible […] E274R mutant assessed as cell death by measuring LDH release at 20 uM pretreated with doxycycline for 16 hrs followed by compound addition and measured after 6 hrs; format: functional, cell-based
# How it was run: (§4)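 CARD8−/− THP-1 cells carrying a doxycycline-inducible CARD8 E274R mutant were exposed or not to DOX at 100 ng/mL for 16 h. Compound was then added at 20 μM for 6 h, followed by LDH release and immunoblot analysis.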
# THP-1 [16] = assay: Induction of pyroptosis in CARD8 knockout human THP-1 cells harboring dox-inducible […] E274R mutant assessed as GSDMD cleavage at 20 uM pretreated with doxycycline for 16 hrs followed by compound addition and measured after 6 hrs by immunoblot analysis; format: functional, cell-based; how it was run: as §4
# Xaa-Pro aminopeptidase 1 = Xaa-Pro aminopeptidase 1 (Homo sapiens, UniProt Q9NQW7); assay: Inhibition of 6-His tagged XPNPEP1 (unknown origin) expressed in Escherichia coli Rosetta DE3 cells using H-Lys(abz)-Pro-Pro-pNA as substrate at 20 uM incubated for 60 mins by fluorescence based analysis relative to control
# Chain of Xaa-Pro aminopeptidase 1 (Q9NQW7 whole entry): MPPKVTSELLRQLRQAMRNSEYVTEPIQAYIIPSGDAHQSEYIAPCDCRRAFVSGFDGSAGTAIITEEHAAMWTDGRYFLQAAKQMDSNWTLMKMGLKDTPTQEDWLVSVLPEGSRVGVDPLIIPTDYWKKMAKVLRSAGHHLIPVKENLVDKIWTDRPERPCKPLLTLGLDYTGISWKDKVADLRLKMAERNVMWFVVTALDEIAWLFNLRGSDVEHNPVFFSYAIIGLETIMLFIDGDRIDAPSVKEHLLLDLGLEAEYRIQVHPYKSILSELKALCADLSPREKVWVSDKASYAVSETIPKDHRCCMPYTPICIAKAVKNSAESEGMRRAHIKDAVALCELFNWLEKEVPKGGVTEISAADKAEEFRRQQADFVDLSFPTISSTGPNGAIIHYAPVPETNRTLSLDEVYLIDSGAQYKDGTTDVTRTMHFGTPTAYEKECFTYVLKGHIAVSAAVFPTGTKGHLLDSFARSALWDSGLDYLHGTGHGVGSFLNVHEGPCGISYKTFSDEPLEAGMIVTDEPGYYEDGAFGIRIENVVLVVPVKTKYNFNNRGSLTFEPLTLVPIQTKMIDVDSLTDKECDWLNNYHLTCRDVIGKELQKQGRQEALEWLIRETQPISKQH
# How it was run: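 His6-tagged XPNPEP1 was expressed in E. coli Rosetta DE3 (IPTG, 16 h, 37 °C) and purified on TALON resin. Enzyme at 3.5 nM was exposed to compound, then H-Lys(abz)-Pro-Pro-pNA was added at 100 μM final. Fluorescence (Ex/Em 320/410) was followed for 60 min. Single-point inhibition used 20 μM; IC50 as mean ± SEM of three biological replicates.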
# THP-1 [17] = assay: Induction of pyroptosis in XPNPEP1 knockout human THP-1 cells assessed as LDH release at 20 uM incubated for 24 hrs; format: functional, cell-based; how it was run: as §2
# THP-1 [18] = assay: Induction of pyroptosis in XPNPEP1 knockout human THP-1 cells assessed as GSDMD clevage at 20 uM incubated for 24 hrs by immunoblot analysis; format: functional, cell-based; how it was run: as §2
# THP-1 [19] = assay: Induction of pyroptosis in PEPD/XPNPEP1 knockout human THP-1 cells assessed as LDH release at 20 uM incubated for 24 hrs; format: functional, cell-based; how it was run: as §2
# [20] = Drug metabolism in human MV4-11 cell culture supernatant assessed as (S)-1-((2S,3R)-3-amino-2-hydroxy-5-methylhexanoyl)pyrrolidine-2-carboxylic acid formation measured within 30 mins by LC-MS analysis; format: ADME, cell-based; conditions: mv4-11, 0.5 h
inhibition (Xaa-Pro aminopeptidase 1) [%],Compound,IC50 (MV4-11 [1]) [nM],Activity (MV4-11 [3]),Activity (MV4-11 [4]),Activity (OCI-AML2 [5]),Activity (THP-1 [6]),Activity (MV4-11 [7]),Activity (OCI-AML2 [8]),Activity (OCI-AML2 [9]),Activity (THP-1 [10]),Activity (RAW264.7 [11]),Activity (BMDM),Activity (RAW264.7 [12]),Activity (THP-1 [13]),Activity (THP-1 [14]),Activity (HEK-293T),Activity (THP-1 [15]),Activity (THP-1 [16]),Activity (THP-1 [17]),Activity (THP-1 [18]),also measured
96,COC(=O)[C@@H]1CCCN1C(=O)[C@@H](O)[C@H](N)CC(C)C,2200,Active,Active,inactive,inactive,inactive,Active,inactive,Active,inactive,inactive,inactive,inactive,inactive,Active,inactive,inactive,Active,Active,Activity (MV4-11 [2]): 28%; Activity (THP-1 [19]): inactive; Drug metabolism [20]: Metabolite_Detected
74,COC(=O)[C@H](CC(C)C)NC(=O)[C@@H]1CCCN1C(=O)[C@@H](O)[C@H](N)CC(C)C,270,Active,Active,inactive,inactive,inactive,Active,inactive,Active,inactive,inactive,inactive,inactive,inactive,Active,inactive,inactive,Active,Active,Activity (THP-1 [19]): inactive
